Calpain2 inh: blocks pig calpain II enzyme activity; 0.37% of 220,000 active; inhibition, % at 16 µM; purified calpain II, fluorogenic peptide substrate, 30 min;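 active means inhibition above about 50%, limit read from the data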
Rad51 HR inh: blocks human Rad51 in homologous recombination; inhibition, % at 10 µM; 0.085% of 200,000 active; hRad51 DNA strand exchange, fluorescence dequenching;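 active means inhibition above 40% at the single screening dose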;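 further: 0% = DMSO control wells and 100% = blanks with heterologous ssDNA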
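material = hRad51 filaments on single-stranded DNA | timing = filaments 15 min 37 °C, then compound 30 min | signal = FRET fluorescence dequenching, excitation 485 nm, emission 520 nm | benchmarks = control wells and blank wells on each plate | evaluation = percent inhibition relative to plate controls and blanks | compound = 10 µM final, single point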
WT yeast gro inh: growth inhibition of WT yeast, mitochondrial fusion screen | mitochondrial fusion phenotypic screen, WT strain | 2.1% of 190,000 active | inhibition, % at 10 µM; in the data active means inhibition above about 58%; tested in S. cerevisiae
Lmaj promast: reduces viability of Leishmania major promastigotes. resazurin fluorescence viability. inhibition, % at 10 µM. 9% of 200,000 active. AID 1063; in the data active means inhibition above about 50%;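 further: promastigotes grown with compound for 44 hours at 28 °C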
PMI act hi M6P: PMI (human) activation, high substrate | P34949 | coupled PMI enzyme assay, resazurin fluorescence, 20 min; active compounds read high; 1 = untreated enzyme, 0 = substrate-free blank | activation factor at 20 µM | 0.34% of 190,000 active | AID 1216;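 active means activation factor of 2 or more at 20 µM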
Target sequence (P34949 whole entry, looked up): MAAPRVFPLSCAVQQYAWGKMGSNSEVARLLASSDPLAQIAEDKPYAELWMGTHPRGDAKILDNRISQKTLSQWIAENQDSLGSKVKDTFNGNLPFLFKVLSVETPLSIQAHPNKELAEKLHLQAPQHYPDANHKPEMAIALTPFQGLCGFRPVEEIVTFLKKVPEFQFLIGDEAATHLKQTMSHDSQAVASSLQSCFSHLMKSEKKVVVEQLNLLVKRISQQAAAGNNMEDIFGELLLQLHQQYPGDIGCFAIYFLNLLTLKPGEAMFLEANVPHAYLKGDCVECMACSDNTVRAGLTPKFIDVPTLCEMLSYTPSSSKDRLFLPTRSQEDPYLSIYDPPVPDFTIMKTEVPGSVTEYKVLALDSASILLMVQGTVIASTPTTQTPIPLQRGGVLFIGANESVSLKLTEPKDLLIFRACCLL
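test system = human PMI in coupled enzyme assay | medium = HEPES-buffered pH 7.4 with magnesium and detergent | also added = 1.0 mM mannose-6-phosphate substrate with 0.22 mM NADP+ | compound = 20 µM single dose | times = 20 min incubation at room temperature | measured by = resorufin fluorescence (Ex 544/Em 590 nm) from resazurin via diaphorase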
PMI act: phosphomannose isomerase (human) activation. P34949. purified human PMI, coupled resazurin fluorescence, 20 min; active compounds read high; 1 = vehicle control, 0 substrate-free wells. activation factor at 20 µM. 0.005% of 190,000 active;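 active means activation factor of 2 or more at 20 µM, relative to plate controls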
* hit, by the source's call; · = no result given. This is a sample that favours compounds with a hit; in the whole collection about 9.8% have one here.

SMILES	Calpain2 inh	Rad51 HR inh	WT yeast gro inh	Lmaj promast	PMI act hi M6P	PMI act
O=C1CC(SC(=Nc2ccccc2)Nc2ccccc2)C(=O)N1c1ccc(Cl)c(Cl)c1 (stereo not drawn)	17.0	19.5	61.8*	66.0*	0.8	0.9
CSc1ccccc1NC(=O)CN(C)CC(=O)Nc1c(F)cccc1F	-8.7	0.8	-7.2	-5.9	1.2	1.1
COC(=O)c1ccc(-c2ccco2)n1Cc1cc(C)ccc1C	-19.9	1.8	0.8	-5.1	1.1	1
COc1ccc(-c2cc(C3CCN(Cc4cccc(C(F)(F)F)c4)CC3)[nH]n2)cc1	17.2	4.2	46.1	67.6*	1	1
Cn1c(N/N=C/c2c[nH]c3ccccc23)nc2ccccc21	-6.2	0.4	-1.2	100.5*	1.1	1.1
O=C(CCSc1ccc(Cl)cc1)Nc1cccnc1	-11.5	15.7	7.7	5.3	0.8	0.8
C/C(=N\NC(=O)CCc1c[nH]c2ccccc12)c1ccc([N+](=O)[O-])cc1	1.7	·	-6.8	61.0*	0.9	0.9
O=C(Nc1ccc(N2CCOCC2)cc1)c1cccc(S(=O)(=O)N2CCC(Cc3ccccc3)CC2)c1	-78.4	-7.6	-10.4	-4.3	0.9	0.9
CC(C)c1ccc(NC(=S)NCc2cccs2)cc1	13.4	-1.3	67.4*	5.4	1	0.9
Cc1[nH]c2ccc3ncccc3c2c1C	2.2	7.7	-0.4	56.5*	1	1.2
CC(C)NC(=O)C1CCN(C2CCN(Cc3ccc4cccc(F)c4n3)CC2)CC1	4.6	-20.5	8.8	73.4*	1	1
Clc1ccc2oc(-c3ccccc3)cc(=NCCCN3CCOCC3)c2c1	-1.2	-2.1	63.4*	99.3*	1.2	1.2
CNC(=S)N1N=C(c2ccc(OC)cc2)CC1c1ccc(N(C)C)cc1 (stereo not drawn)	6.9	4.8	-0.2	4.8	0.9	0.9
c1ccc(CCn2nnnc2C(c2cccnc2)N2CCN(c3ccccc3)CC2)cc1 (stereo not drawn)	-44.5	-1.4	-65.2	96.7*	1	1
CC1CCN(C(=O)CCc2ccc(Oc3cc([N+](=O)[O-])cc([N+](=O)[O-])c3)cc2)CC1	11.8	0.4	64.7*	98.7*	1	1
COc1cc(CN2CCC(CO)(CCOc3ccccc3)CC2)cc(OC)c1OC	-2.3	-1.8	-1.9	87.4*	0.9	0.9
NS(=O)(=O)c1cccc(NC(=O)COC(=O)CN2C(=O)C3CC=CCC3C2=O)c1 (stereo not drawn)	23.5	4.2	-2.9	7.6	0.9	1
COc1cc(OC)c(S(=O)(=O)Nc2ccccc2N2CCOCC2)cc1NC(C)=O	-16.6	7.0	-9.8	2.0	0.9	1
O=C(Nc1ccc(Cl)c(Cl)c1)N1CC=CCC1	12.6	-28.9	42.7	85.1*	0.9	0.9
Cn1cc(CNCc2ccc(-n3cccn3)cc2)c(-c2ccccc2F)n1	6.5	-7.8	5.9	7.6	1	1
CC(=O)c1c(C)[nH]c(C(=O)OCC(=O)N2c3ccccc3NC(=O)C2(C)C)c1C	8.8	1.3	-7.2	55.6*	0.9	1
CCC(C)(C)NC(=O)/C=C/c1cccs1	18.2	-5.7	2.2	-1.8	0.9	1
Cc1nc(N2CCN(C)CC2)c2sc(=S)n(-c3ccccc3)c2n1	15.8	9.5	7.9	3.4	0.9	0.9
COc1cc(/C=C/C(=O)OCC(=O)N2CCN(S(=O)(=O)c3ccc(C)cc3C)CC2)ccc1O	-52.6	-1.7	-23.8	97.8*	0.8	0.9
COc1ccc(NC(=O)CSc2nc3ccccc3c(=O)n2CCC(=O)N2CCCCC2)cc1	-11.5	-2.1	-5.9	70.0*	1	0.8
CCN(CC)S(=O)(=O)c1cccc(C(=O)N/N=C/c2ccc([N+](=O)[O-])o2)c1	-21.7	4.8	-7.5	99.8*	0.8	1.4
COc1ccccc1Cn1c(=O)c2ccccc2n2c(Sc3ncnc4sccc34)nnc12	11.6	-2.9	34.4	88.5*	1.1	1
CCCCNC(=S)N(C)/N=C/c1c(F)c(F)c(F)c(F)c1F	12.1	16.4	59.8*	-2.3	1	1
Cc1ccccc1/C(N)=N/O	-7.8	-2.7	1.3	-3.1	1	0.9
O=c1sc(/C=N/Nc2ccccc2)c(Cl)n1Cc1ccccc1	26.7	-0.8	-1.0	-3.4	2.1*	1.4
